Experiment [1] deals with T1, Nitric oxide synthase, inducible (Homo sapiens, UniProt P35228). In words: Inhibition of cytokine-induced iNOS activity in human DLD1 cells after 24 hrs. Type of experiment: cell-based, DLD-1. A digest of the protocol: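 DLD-1 cells were seeded 3 days ahead, then given fresh medium with 20 ng/mL IFNγ, 4 ng/mL TNFα, 2 ng/mL IL1β and 1 mM L-arginine. Compound titrations in 50 mM Hepes pH 7.4 were added at eight concentrations for 24 h at 37 °C, 5% CO2. Nitrite was read with Griess reagent at 540 nm.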
T1 sequence (P35228 whole entry): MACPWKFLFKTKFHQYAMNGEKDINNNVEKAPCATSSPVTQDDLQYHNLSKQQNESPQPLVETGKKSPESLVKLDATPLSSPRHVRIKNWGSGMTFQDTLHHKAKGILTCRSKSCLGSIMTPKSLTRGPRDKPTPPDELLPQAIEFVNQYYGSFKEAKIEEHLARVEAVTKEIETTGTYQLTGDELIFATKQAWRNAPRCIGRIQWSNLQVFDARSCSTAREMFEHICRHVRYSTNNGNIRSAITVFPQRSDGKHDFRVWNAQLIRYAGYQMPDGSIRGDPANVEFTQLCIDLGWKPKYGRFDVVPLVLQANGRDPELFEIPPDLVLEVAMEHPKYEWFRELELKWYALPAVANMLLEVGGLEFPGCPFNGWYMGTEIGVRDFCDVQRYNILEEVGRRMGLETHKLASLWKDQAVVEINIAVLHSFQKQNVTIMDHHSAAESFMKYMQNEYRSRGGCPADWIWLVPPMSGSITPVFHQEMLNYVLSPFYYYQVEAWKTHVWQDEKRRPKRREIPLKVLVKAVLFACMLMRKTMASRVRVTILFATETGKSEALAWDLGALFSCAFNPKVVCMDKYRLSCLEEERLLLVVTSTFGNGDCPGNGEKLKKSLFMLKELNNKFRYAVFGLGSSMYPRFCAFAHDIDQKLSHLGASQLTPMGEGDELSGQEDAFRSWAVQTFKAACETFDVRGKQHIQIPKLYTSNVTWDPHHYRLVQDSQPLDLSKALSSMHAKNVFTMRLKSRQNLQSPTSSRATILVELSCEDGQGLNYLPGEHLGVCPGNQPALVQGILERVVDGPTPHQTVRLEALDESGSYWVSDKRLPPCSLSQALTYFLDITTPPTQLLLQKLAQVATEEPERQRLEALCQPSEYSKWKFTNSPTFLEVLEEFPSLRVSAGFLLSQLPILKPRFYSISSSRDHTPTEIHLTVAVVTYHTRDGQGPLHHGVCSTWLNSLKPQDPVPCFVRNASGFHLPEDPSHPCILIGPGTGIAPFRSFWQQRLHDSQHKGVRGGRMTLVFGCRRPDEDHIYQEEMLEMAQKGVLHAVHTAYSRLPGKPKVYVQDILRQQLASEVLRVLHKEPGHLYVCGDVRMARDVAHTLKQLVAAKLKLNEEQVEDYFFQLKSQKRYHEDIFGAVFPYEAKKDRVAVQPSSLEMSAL

The target of experiment [2] is T2, Nitric oxide synthase 1 (Homo sapiens, UniProt P29475). As to the kind of experiment: Inhibition of human nNOS expressed in insect SF9 cells at 10 uM after 1 hr. In short, it runs like this:
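Human recombinant nNOS expressed in SF9 cells, incubated with test compound, 10 nM [3H]arginine and [14C]citrulline (80–120 nM) internal standard in 50 mM Hepes for 1 h at 37 °C. Cofactors were β-NADP+, G6P, MgCl2, G6P dehydrogenase, FAD, FMN, BH4, 25 nM calmodulin, 0.5 mM CaCl2 and 3.5 mM glutathione. After MES stop and cation-exchange filtration, [3H]citrulline was counted; background came from 10 µM AMT.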

The species entered for the next experiment is Homo sapiens. As to the kind of experiment: Selectivity for human eNOS to human iNOS. A digest of the protocol:
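Ratio of eNOS IC50 to iNOS IC50, both from [3H]arginine→[3H]citrulline conversion. iNOS was endogenous to DLD-1 cells; eNOS was human recombinant expressed in SF9 cells. Each used 10 nM [3H]arginine with NADP+/G6P/FAD/FMN/BH4 cofactors in 50 mM Hepes for 1 h at 37 °C. The eNOS reaction also had calmodulin, CaCl2 and glutathione. Citrulline was separated by cation exchange and counted. IC50s came from eight concentrations, as geometric means of ≥3 runs.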

Experiment [3] has as its target T3, Nitric oxide synthase 3 (Homo sapiens) (UniProt P29474).
T3 sequence (whole entry): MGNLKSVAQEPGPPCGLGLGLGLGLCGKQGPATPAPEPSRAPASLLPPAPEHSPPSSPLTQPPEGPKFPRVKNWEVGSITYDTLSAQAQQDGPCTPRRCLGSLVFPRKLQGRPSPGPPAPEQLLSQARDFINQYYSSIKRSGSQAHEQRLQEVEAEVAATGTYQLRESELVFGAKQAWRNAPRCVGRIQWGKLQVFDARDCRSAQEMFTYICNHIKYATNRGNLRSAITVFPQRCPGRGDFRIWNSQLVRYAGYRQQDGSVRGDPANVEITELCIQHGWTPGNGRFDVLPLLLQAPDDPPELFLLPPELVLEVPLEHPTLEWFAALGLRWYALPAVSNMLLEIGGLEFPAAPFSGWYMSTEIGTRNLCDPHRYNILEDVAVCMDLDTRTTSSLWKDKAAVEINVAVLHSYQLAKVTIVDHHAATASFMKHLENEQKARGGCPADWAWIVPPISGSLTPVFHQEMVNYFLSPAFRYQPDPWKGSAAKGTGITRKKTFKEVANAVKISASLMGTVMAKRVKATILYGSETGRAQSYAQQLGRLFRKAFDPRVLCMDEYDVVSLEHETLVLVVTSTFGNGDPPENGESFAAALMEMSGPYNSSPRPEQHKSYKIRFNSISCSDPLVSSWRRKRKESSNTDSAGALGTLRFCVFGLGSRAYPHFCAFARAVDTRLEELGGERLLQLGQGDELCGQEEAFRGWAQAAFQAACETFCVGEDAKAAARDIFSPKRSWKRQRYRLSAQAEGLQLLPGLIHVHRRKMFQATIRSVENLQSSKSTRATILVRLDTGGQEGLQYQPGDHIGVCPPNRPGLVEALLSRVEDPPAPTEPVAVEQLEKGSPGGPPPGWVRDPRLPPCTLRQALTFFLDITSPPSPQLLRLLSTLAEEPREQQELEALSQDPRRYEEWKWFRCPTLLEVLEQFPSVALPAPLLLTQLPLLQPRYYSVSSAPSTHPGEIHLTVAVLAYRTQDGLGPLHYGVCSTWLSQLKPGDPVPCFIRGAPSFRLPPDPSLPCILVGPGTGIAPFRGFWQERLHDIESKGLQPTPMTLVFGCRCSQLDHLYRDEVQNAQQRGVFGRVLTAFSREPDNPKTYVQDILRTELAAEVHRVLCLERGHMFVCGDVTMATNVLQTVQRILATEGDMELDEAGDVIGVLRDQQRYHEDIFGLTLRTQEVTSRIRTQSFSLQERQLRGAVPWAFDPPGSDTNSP
As to the kind of experiment: Inhibition of human eNOS expressed in insect SF9 cells at 10 uM after 1 hr.

Experiment [4] addresses T1, Nitric oxide synthase, inducible. As to the kind of experiment: Inhibition of human iNOS expressed in human DLD1 cells after 1 hr. Type of experiment: cell-based, DLD-1. In short, it runs like this:
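Human iNOS endogenously expressed in DLD-1 cells, eight compound concentrations. Incubated 1 h at 37 °C in 50 mM Hepes with 10 nM [3H]arginine, [14C]citrulline internal standard, β-NADP+, G6P, MgCl2, G6P dehydrogenase, FAD, FMN and BH4. [3H]citrulline was separated on cation-exchange resin and counted; AMT defined background.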

For experiment [5] the target is unchanged. As to the kind of experiment: Inhibition of cytokine-induced iNOS activity in human DLD1 cells at 10 uM after 24 hrs. Type of experiment: cell-based. The settings on record: DLD-1.
Experiment [6] deals with T2, Nitric oxide synthase 1. As to the kind of experiment: Inhibition of human nNOS expressed in insect SF9 cells after 1 hr.
The target in experiment [7] is T1, Nitric oxide synthase, inducible. In words: Inhibition of human iNOS expressed in human DLD1 cells at 10 uM after 1 hr. The settings on record: DLD-1. The format is cell-based.
The target in a further experiment is T4, Nitric oxide synthase 3 (Homo sapiens, UniProt P29474).
T4 sequence (P29474 whole entry): T3 sequence (whole entry)
In words: Inhibition of human eNOS expressed in insect SF9 cells after 1 hr. In short, it runs like this:
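Human recombinant eNOS from SF9 cells, tested at eight concentrations. Conditions: 10 nM [3H]arginine with NADP+/G6P/G6PDH, MgCl2, FAD, FMN, BH4, plus 25 nM calmodulin, 0.5 mM CaCl2 and 3.5 mM glutathione, in 50 mM Hepes for 1 h at 37 °C. Citrulline was resin-separated and counted, with AMT background. IC50 from one-site fit, geometric mean of ≥3 runs.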

Molecules are shown by their SMILES.

T2 sequence (P29475 whole entry): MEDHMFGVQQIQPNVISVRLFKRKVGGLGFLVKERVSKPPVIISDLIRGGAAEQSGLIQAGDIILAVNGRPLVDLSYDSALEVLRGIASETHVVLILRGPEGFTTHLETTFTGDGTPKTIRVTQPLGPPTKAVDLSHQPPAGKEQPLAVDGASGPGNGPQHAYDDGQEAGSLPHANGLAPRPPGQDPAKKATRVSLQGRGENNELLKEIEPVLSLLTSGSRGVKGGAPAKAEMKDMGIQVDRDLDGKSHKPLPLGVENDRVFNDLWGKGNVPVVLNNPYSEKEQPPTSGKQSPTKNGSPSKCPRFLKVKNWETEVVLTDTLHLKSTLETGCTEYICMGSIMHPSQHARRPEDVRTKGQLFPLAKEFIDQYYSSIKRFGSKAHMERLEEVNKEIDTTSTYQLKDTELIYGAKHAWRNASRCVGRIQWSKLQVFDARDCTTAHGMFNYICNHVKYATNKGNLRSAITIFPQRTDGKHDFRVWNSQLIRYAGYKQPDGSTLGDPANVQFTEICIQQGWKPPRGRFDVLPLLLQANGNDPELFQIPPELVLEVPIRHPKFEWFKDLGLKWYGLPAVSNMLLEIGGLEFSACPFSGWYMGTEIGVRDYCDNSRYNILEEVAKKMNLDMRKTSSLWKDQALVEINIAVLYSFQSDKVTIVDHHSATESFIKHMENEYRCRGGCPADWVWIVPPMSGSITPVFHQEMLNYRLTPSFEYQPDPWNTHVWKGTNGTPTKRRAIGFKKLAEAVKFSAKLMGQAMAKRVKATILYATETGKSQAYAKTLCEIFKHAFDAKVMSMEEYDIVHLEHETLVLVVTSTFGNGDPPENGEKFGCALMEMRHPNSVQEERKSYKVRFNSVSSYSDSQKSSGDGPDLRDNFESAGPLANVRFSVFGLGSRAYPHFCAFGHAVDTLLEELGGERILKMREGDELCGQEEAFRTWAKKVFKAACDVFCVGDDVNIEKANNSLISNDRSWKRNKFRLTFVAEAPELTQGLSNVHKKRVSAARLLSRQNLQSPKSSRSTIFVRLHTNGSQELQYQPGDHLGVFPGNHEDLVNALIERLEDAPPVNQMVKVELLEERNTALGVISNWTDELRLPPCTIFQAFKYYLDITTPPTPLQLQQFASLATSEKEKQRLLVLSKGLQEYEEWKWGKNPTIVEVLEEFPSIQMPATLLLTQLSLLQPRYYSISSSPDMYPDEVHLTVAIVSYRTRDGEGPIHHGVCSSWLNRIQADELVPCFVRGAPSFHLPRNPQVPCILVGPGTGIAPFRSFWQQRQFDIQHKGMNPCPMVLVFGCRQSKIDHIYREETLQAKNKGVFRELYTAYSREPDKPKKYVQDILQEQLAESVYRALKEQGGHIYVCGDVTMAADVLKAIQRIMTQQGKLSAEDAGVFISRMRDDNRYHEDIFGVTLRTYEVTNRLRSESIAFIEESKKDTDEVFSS

A word on the IC50: it is the concentration that inhibits the measured activity by half. Higher therefore signals weaker potency. A word on the inhibition: it is the share of the control response that was lost under treatment. Regarding `N#Cc1ccc(Cl)cc1CN(c1ccccc1)C1CCNCC1`, the half-inhibitory concentration (IC50) in experiment [1] was found to be 8000 nM; in [4] it was 660 nM. Moreover, the figures for the inhibition (against Nitric oxide synthase 1 [2]; in experiment [3]) were 33% and 0%, respectively. Moreover, in the experiment listed under Homo sapiens, the Ratio IC50 was more than 15.

For `N#Cc1ccc(Cl)cc1CN(C1CCCC1)C1CCNCC1`, the concentration for half-maximal inhibition (IC50) turned out to be 6700 nM in experiment [1] and 1500 nM in experiment [4]. Also, the inhibition amounted to 24% against Nitric oxide synthase 1 [2] and 1% in [3]. Also, in the experiment listed under Homo sapiens, the Ratio IC50 is more than 7.

Turning to `CC(=N)NCCSCC[C@H](N)C(=O)O` [GW-274150], the Ratio IC50 in the experiment listed under Homo sapiens was more than 45. The inhibition in experiment [3] is less than 15%; in [5], 26%. For the same compound, the results for the IC50 (in [4]; at Nitric oxide synthase 1 [6]) were 220 nM and 8400 nM, respectively.

Consider `CN1CCC(N(C)Cc2ccccc2[N+](=O)[O-])CC1`, for which the inhibition in experiment [7] and in experiment [5] was less than 15% each time.

As to `CN1CCC(N(C)Cc2cc([N+](=O)[O-])ccc2Cl)CC1`, the inhibition in experiment [7] and in experiment [5] was less than 15% in each case.

Consider `CN1CCC(N(C)Cc2ccccc2)CC1`, for which the inhibition in experiment [7] and in experiment [5] was less than 15% in each case.

As to `CN(Cc1cc(Cl)ccc1C#N)C1CCNC1` (stereo unspecified), in the experiment listed under Homo sapiens, the Ratio IC50 came to 3. Moreover, the half-inhibitory concentration (IC50) stood at 1200 nM in experiment [4], 4000 nM on Nitric oxide synthase 3 and 1200 nM at Nitric oxide synthase 1 [6]. Moreover, the inhibition in experiment [5] amounted to 33%.
